Calls of active or inactive are those of the source. The calls are words filed in the database; no cut-off is given here.
Experiments:
[1] = tested on: J774.A1; experiment: Antiproliferative activity against mouse J774.A1 cells assessed as reduction in cell viability at 100 uM incubated for 24 hrs by MTT assay; type: functional, cell-based
Method in brief: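 J774A.1 cells at 5 × 10^4 cells/well adhered 3 h, then were incubated 24 h with compound serial dilutions (100–12.5 μM). MTT (5 mg/mL stock) was added for 3 h, formazan dissolved in DMSO, and OD read at 570 nm. The value is the % dead cells, 100 − [(OD treated/OD control) × 100]. 6-Mercaptopurine (1 μM) was the reference. At least three experiments, each in triplicate.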

[2] = tested on: J774.A1; experiment: Antiinflammatory activity in mouse J774.A1 macrophages assessed as inhibition of LPS-induced COX2 expression at 1 uM preincubated for 1 hr followed by LPS stimulation and measured after 24 hrs by cytofluorimetry analysis; type: functional; conditions: time 25 hrs
Method in brief: (§1)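 J774A.1 cells plated at 5 × 10^4 cells/well and allowed to adhere 3 h at 37 °C. Compounds were added 1 h before and then together with E. coli LPS (10 μg/mL) for 24 h. Cells were fixed and permeabilized, then stained with anti-iNOS or anti-COX-2 and a secondary antibody. Read as mean fluorescence intensity by flow cytometry. Indomethacin (1 μM) served as positive control. At least three independent experiments, each in triplicate.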

[3] = tested on: J774.A1; experiment: Antiinflammatory activity in mouse J774.A1 macrophages assessed as inhibition of LPS-induced NO production at 12.5 to 50 uM preincubated for 1 hr followed by LPS stimulation and measured after 24 hrs by griess reagent based assay; type: functional, cell-based; conditions: dose 12.5-50 µM, time 25.0 hrs
Method in brief: (§2)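 Macrophages adhered 3 h at 5 × 10^4 cells/well, then were exposed to compound (50–12.5 μM) for 1 h before E. coli LPS (10 μg/mL) was added. After 24 h, nitrite in the medium was reacted with Griess reagent for 10 min at room temperature and absorbance read at 550 nm. Values are in μM from a sodium nitrite standard curve. L-NAME (1 μM) served as reference. Data are mean ± SEM, n ≥ 3, triplicate.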

[4] = tested on: J774.A1; experiment: Antiinflammatory activity in mouse J774.A1 macrophages assessed as inhibition of LPS-induced COX2 expression at 12.5 to 50 uM preincubated for 1 hr followed by LPS stimulation and measured after 24 hrs by cytofluorimetry analysis; type: functional, cell-based; conditions: dose 12.5-50 µM, time 25.0 hrs; method in brief: as §1
[5] = tested on: J774.A1; experiment: Antiinflammatory activity in mouse J774.A1 macrophages assessed as inhibition of LPS-induced iNOS expression at 12.5 to 50 uM preincubated for 1 hr followed by LPS stimulation and measured after 24 hrs by cytofluorimetry analysis; type: functional, cell-based; conditions: dose 12.5-50 µM, time 25.0 hrs; method in brief: as §1
[6] = tested on: J774.A1; experiment: Antioxidant activity in mouse J774.A1 macrophages assessed as inhibition of LPS-induced intracellular ROS production at 12.5 to 50 uM preincubated for 1 hr followed by LPS stimulation and measured after 24 hrs by DCFH2-DA probe based fluorescence analysis; type: functional, cell-based; conditions: dose 12.5-50 µM, time 25.0 hrs
Method in brief: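 Macrophages (J774A.1, 5 × 10^4 cells/well, 3 h adherence) were given the compound (50–12.5 µM) 1 h before and during LPS (10 µg/mL). After 24 h cells were collected and washed twice in PBS, then loaded with 10 µM H2DCF-DA in PBS at 37 °C for 15 min. DCF fluorescence was read by flow cytometry as mean fluorescence intensity versus LPS alone. Means ± SEM, ≥3 independent experiments, each in triplicate.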

[7] = tested on: J774.A1; experiment: Antioxidant activity in mouse J774.A1 macrophages assessed as inhibition of LPS-induced nitrotyrosine formation at 12.5 to 50 uM preincubated for 1 hr followed by LPS stimulation and measured after 24 hrs by cytofluorimetry analysis; type: functional, cell-based; conditions: dose 12.5-50 µM, time 25.0 hrs
Method in brief: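 Cells were pretreated 1 h with compound (50–12.5 μM), then LPS (10 μg/mL) was added for 24 h. Cells were harvested, PBS-washed, fixed 20 min and permeabilized 30 min. They were stained 30 min with rabbit anti-nitrotyrosine, then 30 min with secondary antibody. Mean fluorescence intensity was read by flow cytometry. L-NAME and indomethacin (1 μM each) were positive controls. Mean ± SEM of at least three experiments, each in triplicate.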

[8] = tested on: J774.A1; experiment: Antiinflammatory activity in mouse J774.A1 macrophages assessed as reduction in LPS-induced nitrite production at 12.5 to 50 uM preincubated for 1 hr followed by LPS stimulation and measured after 24 hrs by griess reagent based assay; type: functional, cell-based; conditions: dose 12.5-50 µM, time 25.0 hrs; method in brief: as §2
[9] = tested on: J774.A1; experiment: Antioxidant activity in mouse J774.A1 macrophages assessed as inhibition of LPS-induced nitrotyrosine formation at 25 to 50 uM preincubated for 1 hr followed by LPS stimulation and measured after 24 hrs by cytofluorimetry analysis; type: functional, cell-based; conditions: dose 25-50 µM, time 25.0 hrs
Method in brief: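 J774A.1 cells (5 × 10^4 cells/well, 3 h adherence) were pretreated with compound (50–12.5 µM) for 1 h, then LPS (10 µg/mL) was added. After 24 h cells were PBS-washed, fixed for 20 min and permeabilized for 30 min. Rabbit anti-nitrotyrosine and secondary antibody were each applied for 30 min. Read-out was flow-cytometric mean fluorescence intensity versus LPS alone. Means ± SEM, ≥3 independent experiments, each in triplicate.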

[10] = tested on: J774.A1; experiment: Antiinflammatory activity in mouse J774.A1 macrophages assessed as inhibition of LPS-induced iNOS expression at 1 uM preincubated for 1 hr followed by LPS stimulation and measured after 24 hrs by cytofluorimetry analysis; type: functional; conditions: time 25 hrs
Method in brief: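 J774A.1 cells were plated at 5 × 10^4 cells/well and allowed to adhere for 3 h. The agent was added 1 h before LPS (10 µg/mL) and kept during stimulation; cells were harvested after 24 h. Cells were washed in PBS, fixed for 20 min and permeabilized for 30 min. Anti-iNOS primary and secondary antibodies were each applied for 30 min. Read-out was flow-cytometric mean fluorescence intensity versus LPS alone. Means ± SEM, ≥3 independent experiments, each in triplicate.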

[11] = tested on: J774.A1; experiment: Antiinflammatory activity in mouse J774.A1 macrophages assessed as inhibition of LPS-induced NO production at 1 uM preincubated for 1 hr followed by LPS stimulation and measured after 24 hrs by griess reagent based assay; type: functional; conditions: time 25 hrs
Method in brief: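 Murine J774A.1 cells (DMEM, 10% FBS) were plated at 5 × 10^4 cells/well and allowed to adhere for 3 h at 37 °C in 5% CO2. They were exposed to the agent in fresh medium for 1 h, then to E. coli LPS at 10 µg/mL for 24 h. Medium nitrite was measured with Griess reagent (10 min, room temperature, A550) and converted to µM against a sodium nitrite standard. Means ± SEM, ≥3 independent experiments, each in triplicate.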

In the case of C[C@H]1CO[C@]2(C1)OC(=O)c1cc3c(cc12)CC(C)(C)CC3, the Activity [1] is reported as “Active”.

Cc1cc2ccc3c(c2cc(O)c1=O)CCCC3(C)C was tested, and the Activity [1] was “Active”.

COc1ccc2c(c1)c(CC(=O)O)c(C)n2C(=O)c1ccc(Cl)cc1 [INDOMETHACIN] showed an inhibition at 1 µM [2] of 47.8%.

With CC(C)c1cc2c(cc1O)[C@@]1(C)CCCC(C)(C)C1=C(O)C2=O the inhibition [3] was “Active”, the inhibition [4] was “Active” and the inhibition [5] was “Active”. For the same compound, the Activity [1] was “Active”.

In the case of Cc1coc2c1C(=O)C(=O)c1c-2ccc2c1C(=O)CCC2(C)C, the inhibition [3] is reported as “Active”, the inhibition [4] is reported as “Active” and the inhibition [6] is reported as “Active”. For the same compound, the inhibition [5] was “Active”, the inhibition [7] was “Active” and the Activity [8] was “Active”.

CC(C)C1=CC2=C(C(=O)C1=O)[C@@]1(C)CCCC(C)(C)C1C[C@@H]2O (stereo not given in full) was tested, and the Activity [1] was “Active”.

In the case of C[C@H]1COC2=C1C(=O)C(=O)c1c2ccc2c1CCCC2(C)C, the inhibition [3] is reported as “Active”, the inhibition [4] is reported as “Active” and the inhibition [6] is reported as “Active”. For the same compound, the inhibition [5] was “Active”, the Activity [1] was “Active” and the inhibition [9] was “Active”.

CC(C)/C(=C/c1ccc2c3c1C(=O)O[C@H]3CCC2(C)C)C(=O)O was tested, and the inhibition [3] was “Active”, the inhibition [4] was “Active” and the inhibition [5] was “Active”.

In the case of CC(C)c1cc2ccc3c(c2oc1=O)CCCC3(C)C, the Activity [1] is reported as “Active”.

For CC(C)c1cc2c(cc1O)[C@@]1(CO)CCCC(C)(C)[C@@H]1CC2, the inhibition [3] was “Active”, the inhibition [4] was “Active” and the inhibition [5] was “Active”. The Activity [1] was “Active”.

With COC(=O)/C(=C\c1ccc2c3c1C(=O)O[C@H]3CCC2(C)C)C(C)C the inhibition [3] was “Active”, the inhibition [4] was “Active” and the inhibition [5] was “Active”. The Activity [1] was “Active”.

In the case of CC(C)c1cc2ccc3c(c2c(O)c1O)C(=O)CCC3(C)C, the Activity [1] is reported as “Active”.

For COC(=O)[C@@H](N)CCCNC(=N)N[N+](=O)[O-], the inhibition at 1 µM [10] was 47.1% and the inhibition at 1 µM [11] was 51.2%.

From ChEMBL document CHEMBL5257087, “Anti-inflammatory Activity of Tanshinone-Related Diterpenes from Perovskia artemisioides Roots” (2023)
